Reference: ChEMBL document CHEMBL1143909, “Novel cholesterol biosynthesis inhibitors targeting human lanosterol 14alpha-demethylase (CYP51)” (Bioorg Med Chem, 2008)
The source made the active and inactive calls. No cut-off for these calls is given here.

Experiments:
[1] = target: T1, Lanosterol 14-alpha demethylase (Homo sapiens, UniProt Q16850); assay: Binding affinity to human His-tagged CYP51 expressed in Escherichia coli
T1 sequence (Q16850 whole entry): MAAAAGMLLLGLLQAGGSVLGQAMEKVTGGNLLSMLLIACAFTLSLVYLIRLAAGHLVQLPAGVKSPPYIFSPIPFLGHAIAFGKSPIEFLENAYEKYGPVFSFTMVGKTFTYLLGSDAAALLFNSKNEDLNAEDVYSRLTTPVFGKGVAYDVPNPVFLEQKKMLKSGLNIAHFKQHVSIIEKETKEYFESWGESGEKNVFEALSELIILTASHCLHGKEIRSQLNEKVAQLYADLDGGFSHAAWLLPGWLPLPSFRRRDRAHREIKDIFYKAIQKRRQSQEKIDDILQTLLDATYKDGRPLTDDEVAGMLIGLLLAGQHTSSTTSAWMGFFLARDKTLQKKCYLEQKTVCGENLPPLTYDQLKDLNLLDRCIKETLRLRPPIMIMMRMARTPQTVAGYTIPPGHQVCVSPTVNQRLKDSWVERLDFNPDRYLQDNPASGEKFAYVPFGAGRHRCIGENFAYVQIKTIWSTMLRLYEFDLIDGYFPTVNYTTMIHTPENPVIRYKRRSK
Summary of the method: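 Purified His-tagged human CYP51 titrated with inhibitor at room temperature in 50 mM phosphate, 100 mM NaCl, 0.1 mM EDTA, 10% glycerol. Difference spectra recorded 350-500 nm; A412–A432 plotted against inhibitor concentration. Enzyme 0.5 or 2 µM, titration ranges 0.25-400 µM depending on compound. Apparent Kd from hyperbolic nonlinear fit of free inhibitor; three repeats per compound.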

[2] = system: HepG2; assay: Ex vivo inhibition of CYP51 mediated cholesterol biosynthesis in human HepG2 cells assessed as increase in lanosterol accumulation at 10 uM relative to control
[3] = target: T2, Delta(14)-sterol reductase TM7SF2 (Homo sapiens) (UniProt O76062); assay: Inhibition of Delta-(14)-sterol reductase in human HepG2 cells assessed as accumulation of FF-MAS; assay type: cell-based
T2 sequence (whole entry): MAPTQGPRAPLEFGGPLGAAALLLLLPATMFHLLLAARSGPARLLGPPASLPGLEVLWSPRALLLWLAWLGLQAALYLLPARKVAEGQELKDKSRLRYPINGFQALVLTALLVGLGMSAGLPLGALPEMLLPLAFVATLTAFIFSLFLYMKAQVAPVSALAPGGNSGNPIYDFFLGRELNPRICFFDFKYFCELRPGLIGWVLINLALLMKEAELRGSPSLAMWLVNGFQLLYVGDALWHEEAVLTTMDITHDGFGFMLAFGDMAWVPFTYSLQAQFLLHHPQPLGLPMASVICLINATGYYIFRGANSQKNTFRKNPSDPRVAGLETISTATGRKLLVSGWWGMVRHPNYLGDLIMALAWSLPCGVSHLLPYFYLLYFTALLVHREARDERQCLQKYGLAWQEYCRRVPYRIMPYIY
Summary of the method: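 HepG2 cells grown 24 h at 37 °C, 5% CO2 in DMEM high with 5% calf serum, then 10 µM compound for 24 h. Fresh medium with [3H]acetate (40 µCi/ml) for 4 h. Sterols extracted from homogenate with ergosterol internal standard, separated by reversed-phase HPLC (100% acetonitrile, 40 °C) with radioactivity detection. Read as ratios to untreated cells: two experiments × two replicas, mean of 8 ratios ± SD.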

## Br.CCCN(CCc1ccc(Cl)c(Cl)c1)CC(O)c1cccnc1 (centres undefined)
[1]
  Kd: 0.4 µM
[2]
  Activity: 6

## Br.CCCN(CCc1ccc(F)c(F)c1)CC(O)c1cccnc1 (centres undefined)
[1]
  Kd: 27 µM
[2]
  Activity: 1.9

## Br.CCCN(CCc1cccnc1)CC(O)c1cccnc1 (centres undefined)
[1]
  Kd: 260 µM
[2]
  Activity: 1

## Br.CCCN(CCc1ccc(OC)c(OC)c1)CC(O)c1cccnc1 (centres undefined)
[1]
  Kd: 29.2 µM
[2]
  Activity: 1.8

## Br.CCCN(CCc1ccc(Cl)c(Cl)c1)CC(O)c1cc(C)ccn1 (centres undefined)
[1]
  Kd: > 1000 µM
[2]
  Activity: 1.2

## CC(=O)N1CCN(c2ccc(OC[C@H]3CO[C@](Cn4ccnc4)(c4ccc(Cl)cc4Cl)O3)cc2)CC1 [KETOCONAZOLE]
[1]
  Kd: 0.11 µM

## CCCN(CCc1cccnc1)CCc1cccc(F)c1
[3]
  Activity: Active

## Br.CCCN(CCc1ccc2ccccc2c1)CC(O)c1cccnc1 (centres undefined)
[1]
  Kd: 0.34 µM
[2]
  Activity: 5
